Measured values published in ChEMBL document CHEMBL1134288, “Design and optimization of 20-O-linked camptothecin glycoconjugates as anticancer agents” (J Med Chem, 2001).

Columns and labels:
HT-29 = assay: In vitro cytotoxic activity against human colon cancer cell line HT-29 using MTT growth inhibition assay; type: functional, cell-based
How it was run: (§1)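 Cells were grown in RPMI 1640 with 10% FCS, trypsinized at confluence and plated at 50,000 cells/mL, then left 1 day. Compounds in DMSO or water were added, and growth was read 6 days later by MTT (5 mg/mL stock, 5 h at 37 °C). Formazan was dissolved in 2-propanol/water and absorbance read at 595 nm; IC50 was derived from this read-out.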

SW480 = assay: In vitro cytotoxic activity against human colon cancer cell line SW480 using MTT growth inhibition assay; type: functional, cell-based; how it was run: as §1
B16-F10 = assay: In vitro cytotoxic activity against murine melanoma cell line B16F10 using MTT growth inhibition assay; type: functional, cell-based; settings: Mus musculus
How it was run: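 This murine melanoma line was grown in RPMI 1640 with 10% FCS, trypsinized at confluence and seeded at 20,000 cells/mL, then left 1 day. Compounds in DMSO or water were added. After 6 days, MTT (5 mg/mL stock) was added for 5 h at 37 °C, formazan was dissolved in 2-propanol/water, and absorbance was read at 595 nm to give IC50.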

Homo sapiens [1] = species: Homo sapiens; assay: In vitro No effect conc (NOEC) with respect to elevated levels of Lactate dehydrogenase (LDH) using primary hepatocytes of human; type: functional, Hepatocyte
How it was run: (§2)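 Primary hepatocytes were isolated by two-step liver perfusion: first an EGTA (0.5 mM)/HEPES buffer, then a HEPES (pH 7.4) buffer with CaCl2 and collagenase type IV. Cells were cultured in collagen sandwich gels in supplemented medium with 10% FCS, then given 48 h adaptation. DMSO stocks (3 mM) were diluted in medium. Treatment ran 1-7 days with daily medium change, and ALT, AST and LDH were read in the supernatant.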

Canis familiaris [2] = species: Canis familiaris; assay: In vitro No effect conc (NOEC) with respect to elevated levels of aspartate aminotransferase (AST) using primary hepatocytes of dog; type: functional, Canis lupus familiaris, Hepatocyte; how it was run: as §2
Rattus norvegicus [3] = species: Rattus norvegicus; assay: In vitro No effect conc (NOEC) with respect to elevated levels of Lactate dehydrogenase (LDH) using primary hepatocytes of rat; type: functional, Hepatocyte; how it was run: as §2
Rattus norvegicus [4] = species: Rattus norvegicus; assay: In vitro No effect conc (NOEC) with respect to elevated levels of aspartate aminotransferase (AST) using primary hepatocytes of rat; type: functional, Hepatocyte; how it was run: as §2
Canis familiaris [5] = species: Canis familiaris; assay: In vitro No effect conc (NOEC) with respect to elevated levels of alanine aminotransferase (ALT) using primary hepatocytes of dog; type: functional, Canis lupus familiaris, Hepatocyte; how it was run: as §2
Rattus norvegicus [6] = species: Rattus norvegicus; assay: In vitro No effect conc (NOEC) with respect to elevated levels of alanine aminotransferase (ALT) using primary hepatocytes of rat; type: functional, Hepatocyte; how it was run: as §2
Canis familiaris [7] = species: Canis familiaris; assay: In vitro No effect conc (NOEC) with respect to elevated levels of Lactate dehydrogenase (LDH) using primary hepatocytes of dog; type: functional, Canis lupus familiaris, Hepatocyte; how it was run: as §2
Homo sapiens [8] = species: Homo sapiens; assay: In vitro No effect conc (NOEC) with respect to elevated levels of alanine aminotransferase (ALT) using primary hepatocytes of human; type: functional, Hepatocyte; how it was run: as §2
Homo sapiens [9] = species: Homo sapiens; assay: In vitro No effect conc (NOEC) with respect to elevated levels of aspartate aminotransferase (AST) using primary hepatocytes of human; type: functional, Hepatocyte; how it was run: as §2

SMILES | IC50 (HT-29) | IC50 (SW480) | IC50 (B16-F10) | NOEC (Homo sapiens [1]) | NOEC (Canis familiaris [2]) | NOEC (Rattus norvegicus [3]) | NOEC (Rattus norvegicus [4]) | NOEC (Canis familiaris [5]) | NOEC (Rattus norvegicus [6]) | NOEC (Canis familiaris [7]) | NOEC (Homo sapiens [8]) | NOEC (Homo sapiens [9])
CC[C@@]1(OC(=O)[C@H](NC(=O)[C@H](CCCCN)/N=C(\S)Nc2ccc(O[C@H]3O[C@@H](C)[C@@H](O)[C@@H](OC)[C@@H]3O)cc2)C(C)C)C(=O)OCc2c1cc1n(c2=O)Cc2cc3ccccc3nc2-1 | 0.12 µM | 0.15 µM | 0.6 µM | – | – | – | – | – | – | – | – | –
CC[C@@]1(OC(=O)CNC(=O)[C@H](CCCCN)/N=C(\S)Nc2ccc(O[C@H]3O[C@@H](C)[C@@H](O)[C@@H](OC)[C@@H]3O)cc2)C(=O)OCc2c1cc1n(c2=O)Cc2cc3ccccc3nc2-1 | 0.01 µM | 0.03 µM | 0.05 µM | – | – | – | – | – | – | – | – | –
CC[C@@]1(O)C(=O)OCc2c1cc1n(c2=O)Cc2cc3c(CN(C)C)c(O)ccc3nc2-1.Cl [TOPOTECAN HYDROCHLORIDE] | – | – | – | 10 µM | 0.1 µM | 1 µM | 0.1 µM | 1 µM | 0.1 µM | 1 µM | 0.1 µM | 1 µM
CC[C@@]1(OC(=O)C(NC(=O)[C@H](CCCCN)/N=C(\S)Nc2ccc(O[C@H]3O[C@@H](C)[C@@H](O)[C@@H](OC)[C@@H]3O)cc2)C(C)C)C(=O)OCc2c1cc1n(c2=O)Cc2cc3ccccc3nc2-1 (stereo partly specified) | 0.15 µM | 0.17 µM | 0.7 µM | 30 µM | 30 µM | 30 µM | 30 µM | 10 µM | 30 µM | 30 µM | 30 µM | 30 µM
CC[C@@]1(OC(=O)C(NC(=O)[C@H](CCCN=C(N)N)/N=C(\S)Nc2ccc(O[C@H]3O[C@@H](C)[C@@H](O)[C@@H](OC)[C@@H]3O)cc2)C(C)C)C(=O)OCc2c1cc1n(c2=O)Cc2cc3ccccc3nc2-1 (stereo partly specified) | 0.1 µM | 0.17 µM | 0.4 µM | – | – | – | – | – | – | – | – | –
CC[C@@]1(OC(=O)[C@H](NC(=O)[C@H](CCCN=C(N)N)/N=C(\S)Nc2ccc(O[C@H]3O[C@@H](C)[C@@H](O)[C@@H](OC)[C@@H]3O)cc2)C(C)C)C(=O)OCc2c1cc1n(c2=O)Cc2cc3ccccc3nc2-1 | 0.1 µM | 0.11 µM | 0.4 µM | – | – | – | – | – | – | – | – | –
CC[C@@]1(OC(=O)C(NC(=O)[C@H](Cc2c[nH]cn2)/N=C(\S)Nc2ccc(O[C@H]3O[C@@H](C)[C@@H](O)[C@@H](OC)[C@@H]3O)cc2)C(C)C)C(=O)OCc2c1cc1n(c2=O)Cc2cc3ccccc3nc2-1 (stereo partly specified) | 0.06 µM | 0.17 µM | 0.25 µM | 30 µM | 10 µM | 10 µM | 10 µM | 10 µM | 10 µM | 10 µM | 30 µM | 30 µM
CC[C@@]1(OC(=O)CNC(=O)[C@H](Cc2c[nH]cn2)/N=C(\S)Nc2ccc(O[C@H]3O[C@@H](C)[C@@H](O)[C@@H](OC)[C@@H]3O)cc2)C(=O)OCc2c1cc1n(c2=O)Cc2cc3ccccc3nc2-1 | 0.01 µM | 0.015 µM | 0.03 µM | – | – | – | – | – | – | – | – | –
CC[C@@]1(OC(=O)[C@H](NC(=O)[C@H](Cc2c[nH]cn2)/N=C(\S)Nc2ccc(O[C@H]3O[C@@H](C)[C@@H](O)[C@@H](OC)[C@@H]3O)cc2)C(C)C)C(=O)OCc2c1cc1n(c2=O)Cc2cc3ccccc3nc2-1 | 0.16 µM | 0.23 µM | 0.6 µM | – | – | – | – | – | – | – | – | –
